Source: ChEMBL document CHEMBL3045116, “Synthesis and biological evaluation of 2-(5-substituted-1-((diethylamino)methyl)-2-oxoindolin-3-ylidene)-N-substituted-hydrazinecarbothioamides” (Med Chem Res, 2013)

Legend:
Influenza A virus H3N2 = test: Antiviral activity against Influenza A virus H3N2 infected MDCK cells assessed as reduction of virus-induced cytopathic effect after 3 days by colorimetric formazan-based MTS assay; type: functional, organism-based; settings: 72 h
Summary of the method: (§1)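 Confluent cell monolayers were infected with 100 CCID50 of virus, and serial dilutions of compound were added at the time of infection.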

[1] = Cytotoxicity against Chlorocebus aethiops (African green monkey) Vero cells assessed as change in cellular morphology; type: cell-based; settings: chlorocebus sabaeus
Punta Toro virus = test: Antiviral activity against Punta Toro virus infected in African green monkey Vero cells assessed as reduction of virus-induced cytopathic effect after 3 days by colorimetric formazan-based MTS assay; type: functional, organism-based; settings: 72 h; summary of the method: as §1
Felid alphaherpesvirus 1 = test: Antiviral activity against Felid herpesvirus 1 infected cat CRFK cells assessed as reduction of virus-induced cytopathic effect after 3 days by colorimetric formazan-based MTS assay; type: functional, organism-based; settings: Felid alphaherpesvirus 1, CRFK, 72 h
Summary of the method: (§2)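 Cells grown to confluency in 96-well plates ([…], Vero for lines 9–10) were infected with 100 CCID50 of virus, and serial compound dilutions were added at infection. Plates were incubated at 37 °C for 3 days, until complete CPE appeared in untreated virus controls.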

Coxsackievirus B4 [2] = test: Antiviral activity against Human coxsackievirus B4 infected African green monkey Vero cells assessed as reduction of virus-induced cytopathic effect after 3 days by colorimetric formazan-based MTS assay; type: functional, organism-based; settings: Enterovirus B, 72 h; summary of the method: as §1
Human alphaherpesvirus 2 = test: Antiviral activity against Human herpesvirus 2 strain G infected human HEL cells assessed as reduction of virus-induced cytopathic effect after 3 days by colorimetric formazan-based MTS assay; type: functional, organism-based; settings: Human alphaherpesvirus 2, strain G, 72 h; summary of the method: as §1
Human alphaherpesvirus 1 [3] = test: Antiviral activity against Human herpesvirus 1 strain KOS infected human HEL cells assessed as reduction of virus-induced cytopathic effect after 3 days by colorimetric formazan-based MTS assay; type: functional, organism-based; settings: Human alphaherpesvirus 1, KOS, 72 h; summary of the method: as §1
Respirovirus muris = test: Antiviral activity against Sendai virus infected African green monkey Vero cells assessed as reduction of virus-induced cytopathic effect after 3 days by colorimetric formazan-based MTS assay; type: functional, organism-based; settings: 72 h
[4] = Cytotoxicity against Felis catus (cat) CRFK cells assessed as change in cellular morphology; type: cell-based; settings: crfk
Summary of the method: (§3)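 Uninfected cells were exposed to compound in parallel with the antiviral cultures. The read-out is the minimum cytotoxic concentration that causes a microscopically detectable alteration of normal cell morphology.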

Klebsiella pneumoniae = test: Antibacterial activity against Klebsiella pneumoniae assessed as growth inhibition at 50 ug/ml by cup-plate method (reference value: 8 to 10 mm); type: functional; settings: read-out: DIZ
Influenza B virus = test: Antiviral activity against Influenza B virus infected in MDCK cells assessed as reduction of virus-induced cytopathic effect after 3 days by colorimetric formazan-based MTS assay; type: functional, organism-based; settings: 72 h; summary of the method: as §1
Staphylococcus aureus = test: Antibacterial activity against Staphylococcus aureus assessed as growth inhibition at 50 ug/ml by cup-plate method (reference value: 8 to 10 mm); type: functional; settings: read-out: DIZ
Vaccinia virus = test: Antiviral activity against Vaccinia virus infected human HEL cells assessed as reduction of virus-induced cytopathic effect after 3 days by colorimetric formazan-based MTS assay; type: functional, organism-based; settings: Orthopoxvirus vaccinia, 72 h; summary of the method: as §1
Human alphaherpesvirus 1 [5] = test: Antiviral activity against acyclovir-resistant thymidine kinase negative Human herpesvirus 1 strain KOS infected human HEL cells assessed as reduction of virus-induced cytopathic effect after 3 days by colorimetric formazan-based MTS assay; type: functional, organism-based; settings: Human alphaherpesvirus 1, KOS, 72 h; summary of the method: as §1
[6] = tested on: Mammalian orthoreovirus 1; test: Antiviral activity against Mammalian orthoreovirus 1 infected African green monkey Vero cells assessed as reduction of virus-induced cytopathic effect after 3 days by colorimetric formazan-based MTS assay; type: functional, organism-based; settings: Mammalian orthoreovirus 1, Vero, 72 h; summary of the method: as §2
[7] = tested on: Feline infectious peritonitis virus; test: Antiviral activity against Feline Infectious peritonitis virus infected cat CRFK cells assessed as reduction of virus-induced cytopathic effect after 3 days by colorimetric formazan-based MTS assay; type: functional, organism-based; settings: Alphacoronavirus 1, CRFK, 72 h; summary of the method: as §1
Influenza A virus = test: Antiviral activity against Unidentified Influenza A virus (H1N1) infected MDCK cells assessed as reduction of virus-induced cytopathic effect after 3 days by colorimetric formazan-based MTS assay; type: functional, organism-based; settings: 72 h; summary of the method: as §1
[8] = tested on: Vesicular stomatitis virus; test: Antiviral activity against Vesicular stomatitis virus infected human HeLa cells assessed as reduction of virus-induced cytopathic effect after 3 days by colorimetric formazan-based MTS assay; type: functional, organism-based; settings: 72 h; summary of the method: as §1
[9] = Cytotoxicity against Homo sapiens (human) HEL cells assessed as change in cellular morphology; type: cell-based
Bacillus subtilis = test: Antibacterial activity against Bacillus subtilis assessed as growth inhibition at 50 ug/ml by cup-plate method (reference value: 8 to 10 mm); type: functional; settings: read-out: DIZ
Coxsackievirus B4 [10] = test: Antiviral activity against Human coxsackievirus B4 infected human HeLa cells assessed as reduction of virus-induced cytopathic effect after 3 days by colorimetric formazan-based MTS assay; type: functional, organism-based; settings: Enterovirus B, 72 h; summary of the method: as §1
Proteus vulgaris = test: Antibacterial activity against Proteus vulgaris assessed as growth inhibition at 50 ug/ml by cup-plate method (reference value: 8 to 10 mm); type: functional; settings: read-out: DIZ
[11] = Inhibition of beta lactamase assessed as time for decolorization of iodine (reference value: 79.5 secs)
Human respirovirus 3 = test: Antiviral activity against Human parainfluenza virus 3 infected African green monkey Vero cells assessed as reduction of virus-induced cytopathic effect after 3 days by colorimetric formazan-based MTS assay; type: functional, organism-based; settings: Human respirovirus 3, Vero, 72 h; summary of the method: as §2
[12] = (§4) Cytotoxicity against Homo sapiens (human) HeLa cells assessed as change in cellular morphology; type: cell-based; settings: HeLa cells; summary of the method: as §3
HeLa = test: as §4; type: cell-based; settings: hela; summary of the method: as §3
CCRF-CEM = test: Cytotoxicity against Homo sapiens (human) CEM cells assessed as growth inhibition after 72 hr by coulter counter analysis; type: functional, cell-based
Summary of the method: (§5)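 Cells in growth medium were allowed to proliferate with variable compound amounts at 37 °C in a humidified CO2 atmosphere. Incubation ran 48 h for L1210, 72 h for CEM and 96 h for HeLa. Cells were then counted with a Coulter counter.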

L1210 = test: Cytotoxicity against Mus musculus (mouse) L1210 cells assessed as growth inhibition after 48 hr by coulter counter analysis; type: functional, cell-based; settings: L1210, 48 h; summary of the method: as §5
Aspergillus niger = test: Antifungal activity against Aspergillus niger assessed as growth inhibition at 50 ug/ml by cup-plate method (reference value: 8 to 10 mm); type: functional; settings: read-out: DIZ
[13] = tested on: Vesicular stomatitis virus; test: Antiviral activity against Vesicular stomatitis virus infected human HEL cells assessed as reduction of virus-induced cytopathic effect after 3 days by colorimetric formazan-based MTS assay; type: functional, organism-based; settings: 72 h; summary of the method: as §1
Salmonella typhi = test: Antibacterial activity against Salmonella enterica subsp. enterica serovar Typhi assessed as growth inhibition at 50 ug/ml by cup-plate method (reference value: 8 to 10 mm); type: functional; settings: read-out: DIZ
[14] = tested on: Respiratory syncytial virus; test: Antiviral activity against Respiratory syncytial virus infected human HeLa cells assessed as reduction of virus-induced cytopathic effect after 3 days by colorimetric formazan-based MTS assay; type: functional, organism-based; settings: 72 h; summary of the method: as §1
[15] = Inhibition of beta lactamase assessed as increase in time taken for iodine decolorization relative to control; set-up: concentration or dose not given beside the values; settings: concentration not given here
Candida albicans = test: Antifungal activity against Candida albicans assessed as growth inhibition at 50 ug/ml by cup-plate method (reference value: 8 to 10 mm); type: functional; settings: read-out: DIZ
Escherichia coli = test: Antibacterial activity against Escherichia coli assessed as growth inhibition at 50 ug/ml by cup-plate method (reference value: 8 to 10 mm); type: functional; settings: read-out: DIZ
MDCK = test: (§6) Cytotoxicity against MDCK cells assessed as change in cellular morphology; type: cell-based, Canis lupus familiaris; settings: dog, mdck; summary of the method: as §3
[16] = as §6; type: cell-based, Canis lupus familiaris; settings: dog, MDCK cells; summary of the method: as §3

Structure (SMILES): CCN(CC)CN1C(=O)/C(=N/NC(=S)Nc2ccc(Cl)cc2)c2ccccc21
- EC50 (Influenza A virus H3N2): > 0.16 µM
- MCC [1]: 20 µM
- EC50 (Punta Toro virus): > 4 µM
- EC50 (Felid alphaherpesvirus 1): > 0.8 µM
- EC50 (Coxsackievirus B4 [2]): > 4 µM
- EC50 (Human alphaherpesvirus 2): 15 µM
- EC50 (Human alphaherpesvirus 1 [3]): 15 µM
- EC50 (Respirovirus muris): > 4 µM
- CC50 [4]: 4 µM
- zone of inhibition at 50 µg/mL (Klebsiella pneumoniae): 11 mm
- EC50 (Influenza B virus): > 0.16 µM
- zone of inhibition at 50 µg/mL (Staphylococcus aureus): 11 mm
- EC50 (Vaccinia virus): ≥ 20 µM
- EC50 (Human alphaherpesvirus 1 [5]): ≥ 20 µM
- EC50 [6]: > 4 µM
- EC50 [7]: > 0.8 µM
- EC50 (Influenza A virus): > 0.16 µM
- EC50 [8]: > 4 µM
- MCC [9]: 100 µM
- zone of inhibition at 50 µg/mL (Bacillus subtilis): 21 mm
- EC50 (Coxsackievirus B4 [10]): > 4 µM
- zone of inhibition at 50 µg/mL (Proteus vulgaris): 11 mm
- TIME [11]: 0.036 h
- EC50 (Human respirovirus 3): > 4 µM
- MCC [12]: ≥ 4 µM
- CC50 (HeLa): 9.8 µM
- IC50 (CCRF-CEM): 10 µM
- IC50 (L1210): 11 µM
- zone of inhibition at 50 µg/mL (Aspergillus niger): 11 mm
- EC50 [13]: > 20 µM
- zone of inhibition at 50 µg/mL (Salmonella typhi): 11 mm
- EC50 [14]: > 4 µM
- inhibition [15]: 38.7%
- zone of inhibition at 50 µg/mL (Candida albicans): 11 mm
- zone of inhibition at 50 µg/mL (Escherichia coli): 21 mm
- CC50 (MDCK): 0.4 µM
- MCC [16]: 800 nM
